M5 ag = human M5 muscarinic receptor agonists, primary screen, CHO-K1 cells, Fluo-8 calcium fluorescence; Muscarinic acetylcholine receptor M5 (Homo sapiens), P08912; CHO-K1 hM5 cells; 0% DMSO wells, 100% maximal acetylcholine response; activation, % at 3 µM; hit rate 0.19% among 360,000; AID 624037, 2012;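 active = activation above the run's mean over test compounds plus 3 SD, cut at about 23% in these data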;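 note: signal is peak over basal fluorescence ratio across the kinetic read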
M5 PAM = human M5 muscarinic receptor positive allosteric modulators, primary screen, CHO-K1 cells, Fluo-8 calcium fluorescence; Muscarinic acetylcholine receptor M5 (Homo sapiens), P08912; CHO-K1 hM5, ACh EC20 PAM; 0% = ACh EC20, 100% = ACh EC100; activation, % at 3 µM; hit rate 0.3% among 360,000; AID 624038, 2012;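 active = activation above the run cutoff, the mean activation of all test compounds plus 3 SD, cut at about 18% in these data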
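Assay system: CHO-K1 hM5 cells. Also added: acetylcholine at EC20 concentration, added after compound. Dosing: 3 µM, single dose. Times: compound preincubation 140 s before EC20 acetylcholine addition. Signal: Fluo-8 calcium fluorescence. Measure: % activation relative to EC20 and EC100 ACh responses. Repeats: singlicate, one well per test compound.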
M4 ag = human M4 muscarinic receptor agonists, primary screen, CHO-K1 cells, Fluo-8 calcium fluorescence; hit rate 0.14% among 360,000; CHO-K1 hM4/Gqi5; vehicle 0%, full acetylcholine response 100%; Muscarinic acetylcholine receptor M4 (Homo sapiens), P08173; activation, % at 3 µM;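 active = activation above the run mean over all test wells plus 3 SD, cut at about 32% in these data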;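 note: peak over basal fluorescence ratio per well then scaled between controls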
Target sequence (P08173 whole entry, looked up): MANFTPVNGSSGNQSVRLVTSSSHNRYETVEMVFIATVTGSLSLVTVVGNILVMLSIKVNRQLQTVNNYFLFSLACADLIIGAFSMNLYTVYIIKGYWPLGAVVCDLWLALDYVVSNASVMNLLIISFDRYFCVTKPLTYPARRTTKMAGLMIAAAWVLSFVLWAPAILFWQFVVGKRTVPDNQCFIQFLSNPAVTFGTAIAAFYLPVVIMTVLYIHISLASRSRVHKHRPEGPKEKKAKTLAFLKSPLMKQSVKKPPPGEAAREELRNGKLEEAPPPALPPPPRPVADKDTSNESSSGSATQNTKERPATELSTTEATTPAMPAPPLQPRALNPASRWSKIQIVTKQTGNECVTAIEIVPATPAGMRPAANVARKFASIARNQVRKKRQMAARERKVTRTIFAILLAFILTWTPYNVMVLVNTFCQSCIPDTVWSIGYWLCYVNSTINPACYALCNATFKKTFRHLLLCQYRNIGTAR
M4 antag = human M4 muscarinic receptor antagonists, primary screen, CHO cells, Fluo-8 calcium fluorescence. Muscarinic acetylcholine receptor M4 (Homo sapiens), P08173. hit rate 0.73% among 360,000. AID 624125, 2012. inhibition, % at 3 µM. CHO-hM4 cells, ACh EC80;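 active = inhibition above its plate's cutoff, the mean inhibition of sample wells plus 3 SD, cut at about 27% in these data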
CHRM5 antagonist = human M5 muscarinic receptor antagonists, primary screen, CHO cells, Fluo-8 calcium fluorescence; inhibition, % at 3 µM; hit rate 0.59% among 360,000; AID 624040, 2012; CHO-hM5 cells, ACh EC80; Muscarinic acetylcholine receptor M5 (Homo sapiens), P08912;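 active = inhibition above a per-plate cutoff, the mean of that plate's test compounds plus 3 SD, cut at about 27% in these data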
M4 PAM = human M4 muscarinic receptor positive allosteric modulators, primary screen, CHO-K1 cells, Fluo-8 calcium fluorescence | activation, % at 3 µM | CHO-K1 hM4/Gqi5, ACh EC20; 0% = ACh EC20, 100% = maximal ACh | hit rate 0.4% among 360,000 | AID 624126, 2012;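 active = activation above its plate's cutoff, the mean activation of sample wells plus 3 SD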
Of the large screens only hits and unclear results are named; the others gave an inactive call. Compounds with a hit are over-represented: about 1.8% of the library has one in this group of screens.

CCCC#CCN1CCN(C23CC4CC(CC(C4)C2)C3)CC1	M4 antag 27.9
COc1c(C)cc(C(O)c2ncc(-c3ccc(C(F)(F)F)cc3)[nH]2)cc1C (configuration not stated)	none
COC(=O)c1cccc(N2C(=O)C[C@](Sc3ccc(C)cc3)(C(=O)OC)[C@H]2c2ccccc2)c1	M4 antag 27
Cc1ccc(NC(=O)C2CCCN(S(=O)(=O)c3cccc4nonc34)C2)cc1 (configuration not stated)	CHRM5 antagonist 29
Cc1ccccc1OCC(=O)Nc1ccc(S(=O)(=O)Nc2onc(C)c2C)cc1	M5 PAM 22.0
COc1ccc(-c2ccc(C(=O)NCc3ccc(N(C)C)cc3)c3occc23)c(C)c1	none
Cc1cccc(C)c1NC(=O)C1C(c2ccccc2)=Nc2ccccc2N1C(=O)c1cnccn1 (configuration not stated)	none
O=C(NCCCCCCCN1CCCCCCC1)C(C1CCCCC1)C1CCCCC1	M4 antag 75
CN1CCN(c2ncnc3c2ncn3[C@H]2CN(Cc3ccc(F)cc3)C[C@@H](CO)O2)CC1	none
CC1(C(=O)O)CCN1C(=O)c1cccc(C(F)(F)F)c1 (configuration not stated)	none
Cc1cccc(NC(=O)CN2C(=O)NC3(CCCCCCC3)C2=O)c1C	none
CCOC(=O)N1CCN(c2ncnc3c2[nH]c2ccc(F)cc23)CC1	none
Cc1ccc(S(=O)(=O)CCc2nc3ccccc3[nH]2)cc1	none
COc1cc(/C=C2\SC(=S)N(NS(=O)(=O)c3ccccc3)C2=O)ccc1O	none
C(=C\c1ccccc1)/CN1CCN(C(c2cccs2)c2nnnn2Cc2ccccc2)CC1 (configuration not stated)	none
O=C(Nc1nc(-c2ccc3ccccc3c2)cs1)c1ccc(N2C(=O)CCC2=O)cc1	none
CCc1nc2ccc(C(=O)N(CC)CCN(C)C)cn2c1N(CC)C(=O)NCCc1ccccc1	none
O=C(NCc1ccc(F)cc1)c1cc(C2CCCCN2C(=O)c2ccc(Cl)cc2)on1 (configuration not stated)	none
Fc1ccc(NC(=S)NC2CC3CCCC(C2)N3Cc2cccs2)cc1 (configuration not stated)	CHRM5 antagonist 31.8
CCOc1ccc(-c2nnc(-c3ccncc3)o2)cc1	M5 PAM 42, M4 PAM 25
O=[N+]([O-])c1ccc(/C=C/C2=NN(c3ccccc3)C(c3ccco3)C2)cc1 (configuration not stated)	M5 ag 43, CHRM5 antagonist 42
Cc1nnc(NC(=O)c2sc3nc(-c4cccs4)cc(C(F)(F)F)c3c2N)s1	M4 ag 34
Clc1cccc(Cc2c(C3CCCCC3)nc3c4ccccc4ccn23)c1	none
COc1ccc(CNC(=O)C2CC(c3ccc(F)cc3)=NO2)cc1 (configuration not stated)	M4 PAM 35.9
CCn1c(SCC(=O)N2CCCC2)nc2c(c1=O)SC(C)C2 (configuration not stated)	M4 antag 84
CC(=O)COc1cccc2ccc(/C=C/c3ccc(Br)s3)nc12	M5 PAM 22.7
O=C(Nc1cccc(S(=O)(=O)N2CCCC2)c1)[C@H]1C[C@H](O)[C@@H](CO)O1	none
CCCCC[C@@H](C)N1C[C@@H](COCc2ccccc2)Oc2cc(N3CCC[C@H]3COC)ccc2S1(=O)=O	none
Cc1ccc2c(Cl)cc(Cl)c(OCC(=O)NCCc3ccccn3)c2n1	M4 antag 77
CC(C)c1ccc(-c2nnc(SCC(=O)NC3CC3)n2C)cc1	M5 PAM 30.4
CC(C)n1cc(C(=O)c2ccccc2O)cc(C#N)c1=O	none
CCc1ccc(N2CC(O)(c3cccs3)[N+]3=C2SCCC3)cc1 (configuration not stated)	CHRM5 antagonist 33.2
N#C/C(=C/c1ccc(N2CCOCC2)o1)c1ccc(Br)cc1	M4 antag 36.2

Screens (PubChem BioAssay)
